Data reported in ChEMBL document CHEMBL1146096, “Slow-binding human serine racemase inhibitors from high-throughput screening of combinatorial libraries” (J Med Chem, 2006).
Where a SMILES comes first, the peptide text is derived from it. [ ]: non-standard residue; d: D form. The star is where a group is joined. Phe(4-CN) = N#Cc1ccc(C[C@H](N)C(=O)O)cc1; Hydrocinnamoyl = O=C(CCc1ccccc1)*; hPhe = N[C@@H](CCc1ccccc1)C(=O)O; 2Thi = N[C@@H](Cc1cccs1)C(=O)O; Orn = NCCC[C@H](N)C(=O)O

target: T1, Serine racemase (Homo sapiens) (UniProt Q9GZT4); assay: Inhibition of human serine racemase at 2 mM
T1 sequence (whole entry): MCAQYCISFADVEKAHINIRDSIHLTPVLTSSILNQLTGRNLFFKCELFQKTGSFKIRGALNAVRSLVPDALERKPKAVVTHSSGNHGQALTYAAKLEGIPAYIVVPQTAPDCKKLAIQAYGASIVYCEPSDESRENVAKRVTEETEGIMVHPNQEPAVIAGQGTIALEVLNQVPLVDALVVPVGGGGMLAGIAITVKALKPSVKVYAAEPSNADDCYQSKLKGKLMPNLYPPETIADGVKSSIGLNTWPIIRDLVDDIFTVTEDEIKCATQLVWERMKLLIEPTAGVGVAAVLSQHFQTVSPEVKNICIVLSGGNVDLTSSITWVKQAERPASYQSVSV
How it was run: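 Recombinant His-tagged hSR (E. coli, Ni-NTA). Inhibitor tested at 2 mM in a DAAO/LDH-coupled assay of total racemization plus elimination, with the NADH decrease followed at 340 nm. Buffer: 200 mM TEA·HCl, 150 mM KCl, 50 µM PLP, 5 mM MgCl2, 2.5 mM ATP, 10 mM DTT. L-serine substrate. Reported as percent decrease in activity.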

inhibition	SMILES
70%	NC(=O)[C@H](CCc1ccccc1)NC(=O)[C@H](Cc1c[nH]cn1)NC(=O)CCc1ccccc1 (Hydrocinnamoyl-His-[hPhe]-NH2)
40%	NCCCC[C@H](NC(=O)[C@H](Cc1c[nH]cn1)NC(=O)CCc1ccccc1)C(N)=O (Hydrocinnamoyl-His-Lys-NH2)
42%	NC(=O)C[C@H](NC(=O)CCc1ccccc1)C(=O)N[C@@H](Cc1c[nH]cn1)C(N)=O (Hydrocinnamoyl-Asn-His-NH2)
49%	NCCC[C@H](NC(=O)[C@H](Cc1c[nH]cn1)NC(=O)CCc1ccccc1)C(N)=O (Hydrocinnamoyl-His-[Orn]-NH2)
0%	N#Cc1ccc(C[C@H](NC(=O)c2ccc(-c3ccccc3)cc2)C(=O)NC2(C(N)=O)CCC(O)CC2)cc1 (stereo partly specified)
10%	CC[C@@H](C)[C@H](NC(=O)[C@H](CO)NC(=O)/C=C/c1cccnc1)C(N)=O
8%	CSCC[C@H](NC(=O)N1C(=O)OC[C@@H]1c1ccccc1)C(=O)N[C@@H](CCC(=O)O)C(N)=O
72%	N#Cc1ccc(C[C@H](NC(=O)CCc2ccccc2)C(=O)N[C@@H](Cc2c[nH]cn2)C(N)=O)cc1 (Hydrocinnamoyl-[Phe(4-CN)]-His-NH2)
0%	CC[C@@H](C)[C@H](NC(=O)[C@H](Cc1c[nH]cn1)NC(=O)CCc1ccccc1)C(=O)NCCOCCOCNC(=O)CCC(N)=O
4%	NC(=O)[C@H](Cc1cccc(C(=O)c2ccccc2)c1)NC(=O)[C@H](Cc1ccccc1)NC(=O)COCC(=O)O
74%	CC[C@@H](C)[C@H](NC(=O)[C@H](Cc1c[nH]cn1)NC(=O)CCc1ccccc1)C(N)=O
68%	NC(=O)[C@H](Cc1cccs1)NC(=O)[C@H](Cc1c[nH]cn1)NC(=O)CCc1ccccc1 (Hydrocinnamoyl-His-[2Thi]-NH2)
54%	CCC(C)C[C@H](NC(=O)CCc1ccccc1)C(=O)N[C@@H](Cc1c[nH]cn1)C(N)=O (stereo partly specified)
57%	CC(C)C[C@H](NC(=O)[C@H](Cc1c[nH]cn1)NC(=O)CCc1ccccc1)C(N)=O (Hydrocinnamoyl-His-Leu-NH2)

target: T2, Serine racemase (Homo sapiens, UniProt Q9GZT4); assay: Inhibition of human serine racemase
T2 sequence (Q9GZT4 whole entry): T1 sequence (whole entry)
How it was run: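 His-tagged hSR expressed in E. coli BL21 and Ni-NTA purified. Combined racemization plus elimination rate coupled via DAAO and LDH; NADH decrease read at 340 nm. Mix: 200 mM TEA·HCl, 150 mM KCl, 50 µM PLP, 5 mM MgCl2, 2.5 mM ATP, 10 mM DTT, 0.3 mM NADH. Varied L-serine against fixed inhibitor levels (0–2 mM), 40 min preincubation. KI obtained by global fit of data.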

Ki	SMILES
610 µM	CC[C@@H](C)[C@H](NC(=O)[C@H](Cc1c[nH]cn1)NC(=O)CCc1ccccc1)C(N)=O
320 µM	NC(=O)[C@H](CCc1ccccc1)NC(=O)[C@H](Cc1cnc[nH]1)NC(=O)CCc1ccccc1 (Hydrocinnamoyl-His-[hPhe]-NH2)
